Reference: ChEMBL document CHEMBL1152658, “Antioxidant activity of benzoxazolinonic and benzothiazolinonic derivatives in the LDL oxidation model” (2009)
Activity calls are given as the source filed them. No cut-off for these calls is given here.

How the values were obtained:
[1] = Inhibition of CuSO4-induced human LDL oxidation assessed as ratio of length of lag phase of conjugated diene formation in presence of compound to untreated control at 100 uM measured every 10 mins for 8 hrs by spectrophotometry; format: functional
Method in brief: (§1)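 Human LDL taken from fasting normolipidemic volunteers by sequential NaBr density ultracentrifugation (1.019–1.063 g/mL), protein measured by Peterson method. Oxidation started with 16.6 µM CuSO4 or 2 mM AAPH, compound at 1–100 µM. Conjugated dienes read at 234 nm every 10 min for 8 h at 30 °C. R = lag phase with compound / lag phase without compound.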

[2] = Inhibition of CuSO4-induced human LDL oxidation assessed as ratio of length of lag phase of conjugated diene formation in presence of compound to untreated control at 10 uM measured every 10 mins for 8 hrs by spectrophotometry; format: functional; method in brief: as §1
[3] = Inhibition of CuSO4-induced human LDL oxidation assessed as ratio of length of lag phase of conjugated diene formation in presence of compound to untreated control at 5 uM measured every 10 mins for 8 hrs by spectrophotometry; format: functional; method in brief: as §1
[4] = Inhibition of AAPH-induced human LDL oxidation assessed as ratio of length of lag phase of conjugated diene formation in presence of compound to untreated control at 5 uM measured every 10 mins for 8 hrs by spectrophotometry; format: functional; method in brief: as §1
[5] = Inhibition of CuSO4-induced human LDL oxidation assessed as length of lag phase of conjugated diene formation measured every 10 mins for 8 hrs by spectrophotometry; format: functional
Method in brief: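 Human LDL (NaBr density ultracentrifugation, 1.019–1.063 g/mL) oxidized with 16.6 µM CuSO4 at 30 °C. Diene conjugation followed at 234 nm every 10 min for 8 h. Lag-phase length taken from the kinetic curves.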

[6] = Cytoprotective activity against minimally oxidized LDL-induced cytotoxicity in BAEC assessed as LDH release at 10 uM treated for 24 hrs before mO-LDL challenge measured after 16 hrs by spectrometry; format: functional, Bos taurus
Method in brief: (§2)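 BAECs (primary, bovine aorta) in DMEM with 10% newborn calf serum, glutamine, penicillin. Pretreated 24 h with drug in methanol (final 10 µM), then 16 h at 37 °C with drug plus native LDL or mO-LDL at 100 µg/mL (mO-LDL from LDL incubated at 30 °C without oxidant). Medium LDH read spectrometrically by NAD reduction, expressed as % of total LDH released by 0.1% Triton X-100; mean (SD) of two incubations in triplicate.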

BAEC [7] = experiment: Cytoprotective activity against LDL-induced cytotoxicity in BAEC assessed as decrease in LDH release at 10 uM treated for 24 hrs before LDL challenge measured after 16 hrs by spectrometry; format: functional; details: Bos taurus; method in brief: as §2
BAEC [8] = experiment: Cytoprotective activity against minimally oxidized LDL-induced cytotoxicity in BAEC assessed as decrease in number of detached and shrunk cells at 10 uM treated for 24 hrs before mO-LDL challenge measured after 16 hrs by spectrometry; format: functional, cell-based; details: Bos taurus
Method in brief: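 BAECs pretreated 24 h with drug (final 10 µM in methanol), then exposed 16 h at 37 °C to mO-LDL (100 µg protein/mL, air-oxidized LDL) with drug. Cells examined for morphology: contraction, cytoplasmic ramification, rounding and detachment from wells.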

[9] = Cytoprotective activity against minimally oxidized LDL-induced cytotoxicity in BAEC assessed as cell vitality at 10 uM treated for 24 hrs before mO-LDL challenge measured after 16 hrs by MTT assay; format: functional, Bos taurus
Method in brief: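 Primary bovine aortic endothelial cells grown in DMEM with 10% newborn calf serum, glutamine and penicillin. Pretreated 24 h with drug in methanol, then 16 h at 37 °C with air-oxidized LDL (100 µg protein/mL, made by incubating LDL at 30 °C without CuSO4 or AAPH) plus drug (final 10 µM). MTT (5 mg solution in PBS) added for 5 h. Formazan dissolved in dimethylformamide, A590 read, expressed as % of control wells.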

Q: Which Ratio [1] does the source give for `CCCN1CCc2c([nH]c3ccc(CC)cc23)C1c1cccc(OC)c1.Cl` (stereo not given) here?
A: The Ratio was > 5.

Q: What about the Ratio [2] of the same compound?
A: The Ratio was > 5.

Q: What about the Ratio [3] of the same compound?
A: Its Ratio is 1.6.

Q: And the Ratio [4]?
A: The Ratio was 1.5.

Q: And the Activity [5]?
A: Its Activity is “Dose-dependent effect”.

Q: And the Activity [6]?
A: The Activity was 15.32%.

Q: And the Activity (BAEC [7])?
A: Its Activity is “inactive”.

Q: And the Activity (BAEC [8])?
A: Its Activity is “Active”.

Q: And the Activity [9]?
A: Its Activity is 90%.

Q: Which Ratio [1] does the source give for `COc1cccc(C2NCCc3cc4sc(=O)n(C)c4cc32)c1` (stereo not given) here?
A: The Ratio was > 5.

Q: What about the Ratio [2] of the same compound?
A: The Ratio was > 5.

Q: And the Ratio [3]?
A: Its Ratio is 2.1.

Q: What about the Ratio [4] of the same compound?
A: The Ratio was 2.

Q: What about the Activity [5] of the same compound?
A: Its Activity is “Dose-dependent effect”.

Q: What about the Activity [6] of the same compound?
A: Its Activity is 14.5%.

Q: What about the Activity (BAEC [7]) of the same compound?
A: The Activity was “inactive”.

Q: And the Activity (BAEC [8])?
A: Its Activity is “Active”.

Q: What about the Activity [9] of the same compound?
A: Its Activity is 90%.

Q: Which Ratio [1] does the source give for `CCCN1CCc2cc3oc(=O)n(C)c3cc2C1c1cccc(OC)c1` (stereo not given) here?
A: The Ratio was > 5.

Q: And the Ratio [2]?
A: The Ratio was 3.3.

Q: What about the Ratio [3] of the same compound?
A: Its Ratio is 1.5.

Q: And the Activity [5]?
A: The Activity was “Dose-dependent effect”.

Q: And the Activity (BAEC [7])?
A: The Activity was “inactive”.

Q: What about the Activity (BAEC [8]) of the same compound?
A: Its Activity is “Active”.

Q: What about the Activity [9] of the same compound?
A: Its Activity is 90%.

Q: For `CCCCCCCCCN1CCc2cc3oc(=O)n(C)c3cc2C1c1cccc(OC)c1` (stereo not given), which Ratio [1] is on record?
A: The Ratio was > 5.

Q: And the Ratio [2]?
A: The Ratio was 3.8.

Q: And the Ratio [3]?
A: Its Ratio is 1.7.

Q: What about the Activity [5] of the same compound?
A: Its Activity is “Dose-dependent effect”.

Q: And the Activity (BAEC [7])?
A: Its Activity is “inactive”.

Q: What about the Activity (BAEC [8]) of the same compound?
A: The Activity was “Active”.

Q: And the Activity [9]?
A: The Activity was 90%.

Q: With `COc1cccc(C2=NCCc3cc4sc(=O)n(C)c4cc32)c1` as the compound, how does the Ratio [1] read?
A: Its Ratio is > 5.

Q: What about the Ratio [2] of the same compound?
A: Its Ratio is > 5.

Q: What about the Ratio [3] of the same compound?
A: The Ratio was 2.5.

Q: And the Ratio [4]?
A: Its Ratio is 2.5.

Q: And the Activity [5]?
A: The Activity was “Dose-dependent effect”.

Q: And the Activity [6]?
A: Its Activity is 14.12%.

Q: And the Activity (BAEC [7])?
A: Its Activity is “inactive”.

Q: And the Activity (BAEC [8])?
A: Its Activity is “Active”.

Q: What about the Activity [9] of the same compound?
A: Its Activity is 90%.

Q: For `CCCN1CCc2cc3oc(=O)n(C)c3cc2C1c1cccc(O)c1` (stereo not given), which Ratio [1] is on record?
A: Its Ratio is > 5.

Q: And the Ratio [2]?
A: The Ratio was > 5.

Q: What about the Ratio [3] of the same compound?
A: The Ratio was 2.5.

Q: What about the Ratio [4] of the same compound?
A: The Ratio was 2.4.

Q: What about the Activity [5] of the same compound?
A: Its Activity is “Dose-dependent effect”.

Q: What about the Activity [6] of the same compound?
A: Its Activity is 13.5%.

Q: And the Activity (BAEC [7])?
A: Its Activity is “inactive”.

Q: What about the Activity (BAEC [8]) of the same compound?
A: The Activity was “Active”.

Q: What about the Activity [9] of the same compound?
A: Its Activity is 90%.

Q: Which Activity [6] does the source give for `CCCN1CCc2cc(O)c(NC)cc2C1c1cccc(O)c1` (stereo not given) here?
A: The Activity was 14.1%.

Q: And the Activity (BAEC [7])?
A: The Activity was “inactive”.

Q: What about the Activity (BAEC [8]) of the same compound?
A: The Activity was “Active”.

Q: What about the Activity [9] of the same compound?
A: Its Activity is 90%.

Q: With `CCCN1CCc2cc3sc(=O)n(C)c3cc2C1c1cccc(OC)c1` (stereo not given) as the compound, how does the Ratio [1] read?
A: The Ratio was > 5.

Q: What about the Ratio [2] of the same compound?
A: The Ratio was > 5.

Q: And the Ratio [3]?
A: Its Ratio is 2.1.

Q: What about the Ratio [4] of the same compound?
A: The Ratio was 1.9.

Q: What about the Activity [5] of the same compound?
A: Its Activity is “Dose-dependent effect”.

Q: And the Activity [6]?
A: Its Activity is 14.6%.

Q: And the Activity (BAEC [7])?
A: Its Activity is “inactive”.

Q: What about the Activity (BAEC [8]) of the same compound?
A: The Activity was “Active”.

Q: And the Activity [9]?
A: The Activity was 90%.

Q: For `COc1ccc2[nH]c(=O)oc2c1` [COIXOL], which Ratio [1] is on record?
A: Its Ratio is 1.5.

Q: And the Activity [5]?
A: Its Activity is “Dose-dependent effect”.

Q: What about the Activity (BAEC [7]) of the same compound?
A: Its Activity is “inactive”.

Q: What about the Activity [9] of the same compound?
A: Its Activity is 90%.

Q: For `COc1cccc(C2=NCCc3cc4oc(=O)n(C)c4cc32)c1`, which Ratio [1] is on record?
A: Its Ratio is > 5.

Q: And the Ratio [2]?
A: The Ratio was 1.8.

Q: And the Ratio [3]?
A: Its Ratio is 1.

Q: And the Activity [5]?
A: Its Activity is “Dose-dependent effect”.

Q: What about the Activity (BAEC [7]) of the same compound?
A: The Activity was “inactive”.

Q: And the Activity (BAEC [8])?
A: Its Activity is “Active”.

Q: What about the Activity [9] of the same compound?
A: The Activity was 90%.

Q: Which Ratio [1] does the source give for `CCCN1CCc2cc(O)c(NC)cc2C1c1cccc(OC)c1` (stereo not given) here?
A: The Ratio was > 5.

Q: What about the Ratio [2] of the same compound?
A: The Ratio was > 5.

Q: And the Ratio [3]?
A: Its Ratio is 3.2.

Q: What about the Ratio [4] of the same compound?
A: Its Ratio is 3.3.

Q: And the Activity [5]?
A: Its Activity is “Dose-dependent effect”.

Q: What about the Activity [6] of the same compound?
A: The Activity was 13.2%.

Q: What about the Activity (BAEC [7]) of the same compound?
A: The Activity was “inactive”.

Q: What about the Activity (BAEC [8]) of the same compound?
A: The Activity was “Active”.

Q: What about the Activity [9] of the same compound?
A: The Activity was 90%.

Q: For `COc1ccc2[nH]cc(CCNC(C)=O)c2c1` [MELATONIN], which Ratio [1] is on record?
A: Its Ratio is 1.5.

Q: And the Activity [5]?
A: The Activity was “Dose-dependent effect”.

Q: And the Activity (BAEC [7])?
A: The Activity was “inactive”.

Q: What about the Activity (BAEC [8]) of the same compound?
A: The Activity was “Active”.

Q: And the Activity [9]?
A: Its Activity is 90%.

Q: With `COc1cccc(C2NCCc3cc4oc(=O)n(C)c4cc32)c1` (stereo not given) as the compound, how does the Ratio [1] read?
A: The Ratio was > 5.

Q: What about the Ratio [2] of the same compound?
A: Its Ratio is 1.8.

Q: And the Ratio [3]?
A: The Ratio was 1.

Q: And the Activity [5]?
A: Its Activity is “Dose-dependent effect”.

Q: What about the Activity (BAEC [7]) of the same compound?
A: Its Activity is “inactive”.

Q: What about the Activity (BAEC [8]) of the same compound?
A: The Activity was “Active”.

Q: And the Activity [9]?
A: Its Activity is 90%.
